Counter-ions that a name gives are not always drawn.
What was measured:
[1] = test system: HeLa cells; test: Total tyrosine phosphorylation ELISA; format: cell-based; details: at any of 0.1, 1.0 and 10.0 μM
Procedure, shortened: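 HeLa cells in RPMI-1640 with 10% FBS were seeded at 2 × 10^4 cells/well in triplicate and serum-starved 24 h. They were then treated 10 min with test compound at 0.1, 1.0 or 10.0 μM, with 0.25% DMSO as vehicle control and EGF (50 ng/mL, 10 min) as positive control. Total phosphotyrosine was measured with a tyrosine phosphorylation ELISA kit and compared with vehicle.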

[2] = test system: PC12 cells; test: Amphetamine-induced toxicity, cell viability by MTT; format: cell-based, Rat; details: amphetamine 1 mM, compound 1.0 μM, 24 hours
Procedure, shortened: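 Rat PC12 cells grown in RPMI-1640 with 10% FBS, seeded at 10^4 cells/well, then co-incubated with amphetamine (1.0 mM) and test compound (1.0 μM). For MTT, cells were PBS-washed and given fresh medium with MTT (5 mg/mL stock) for 4 h. Formazan was dissolved in DMSO with 10 min shaking at RT, and absorbance read at 570 nm. Data are mean ± S.E.M., analysed by one-way ANOVA with Tukey post-hoc.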

[3] = target: PTPRZ1 (Homo sapiens, UniProt P23471); test: In vitro dephosphorylation assay, phosphate sensor reagent, p-NPP substrate; format: biochemical; details: for inhibition at 1 µM: read-out: inhibition of the phosphatase activity of PTPRZ1
Chain of PTPRZ1 (P23471 25-2315): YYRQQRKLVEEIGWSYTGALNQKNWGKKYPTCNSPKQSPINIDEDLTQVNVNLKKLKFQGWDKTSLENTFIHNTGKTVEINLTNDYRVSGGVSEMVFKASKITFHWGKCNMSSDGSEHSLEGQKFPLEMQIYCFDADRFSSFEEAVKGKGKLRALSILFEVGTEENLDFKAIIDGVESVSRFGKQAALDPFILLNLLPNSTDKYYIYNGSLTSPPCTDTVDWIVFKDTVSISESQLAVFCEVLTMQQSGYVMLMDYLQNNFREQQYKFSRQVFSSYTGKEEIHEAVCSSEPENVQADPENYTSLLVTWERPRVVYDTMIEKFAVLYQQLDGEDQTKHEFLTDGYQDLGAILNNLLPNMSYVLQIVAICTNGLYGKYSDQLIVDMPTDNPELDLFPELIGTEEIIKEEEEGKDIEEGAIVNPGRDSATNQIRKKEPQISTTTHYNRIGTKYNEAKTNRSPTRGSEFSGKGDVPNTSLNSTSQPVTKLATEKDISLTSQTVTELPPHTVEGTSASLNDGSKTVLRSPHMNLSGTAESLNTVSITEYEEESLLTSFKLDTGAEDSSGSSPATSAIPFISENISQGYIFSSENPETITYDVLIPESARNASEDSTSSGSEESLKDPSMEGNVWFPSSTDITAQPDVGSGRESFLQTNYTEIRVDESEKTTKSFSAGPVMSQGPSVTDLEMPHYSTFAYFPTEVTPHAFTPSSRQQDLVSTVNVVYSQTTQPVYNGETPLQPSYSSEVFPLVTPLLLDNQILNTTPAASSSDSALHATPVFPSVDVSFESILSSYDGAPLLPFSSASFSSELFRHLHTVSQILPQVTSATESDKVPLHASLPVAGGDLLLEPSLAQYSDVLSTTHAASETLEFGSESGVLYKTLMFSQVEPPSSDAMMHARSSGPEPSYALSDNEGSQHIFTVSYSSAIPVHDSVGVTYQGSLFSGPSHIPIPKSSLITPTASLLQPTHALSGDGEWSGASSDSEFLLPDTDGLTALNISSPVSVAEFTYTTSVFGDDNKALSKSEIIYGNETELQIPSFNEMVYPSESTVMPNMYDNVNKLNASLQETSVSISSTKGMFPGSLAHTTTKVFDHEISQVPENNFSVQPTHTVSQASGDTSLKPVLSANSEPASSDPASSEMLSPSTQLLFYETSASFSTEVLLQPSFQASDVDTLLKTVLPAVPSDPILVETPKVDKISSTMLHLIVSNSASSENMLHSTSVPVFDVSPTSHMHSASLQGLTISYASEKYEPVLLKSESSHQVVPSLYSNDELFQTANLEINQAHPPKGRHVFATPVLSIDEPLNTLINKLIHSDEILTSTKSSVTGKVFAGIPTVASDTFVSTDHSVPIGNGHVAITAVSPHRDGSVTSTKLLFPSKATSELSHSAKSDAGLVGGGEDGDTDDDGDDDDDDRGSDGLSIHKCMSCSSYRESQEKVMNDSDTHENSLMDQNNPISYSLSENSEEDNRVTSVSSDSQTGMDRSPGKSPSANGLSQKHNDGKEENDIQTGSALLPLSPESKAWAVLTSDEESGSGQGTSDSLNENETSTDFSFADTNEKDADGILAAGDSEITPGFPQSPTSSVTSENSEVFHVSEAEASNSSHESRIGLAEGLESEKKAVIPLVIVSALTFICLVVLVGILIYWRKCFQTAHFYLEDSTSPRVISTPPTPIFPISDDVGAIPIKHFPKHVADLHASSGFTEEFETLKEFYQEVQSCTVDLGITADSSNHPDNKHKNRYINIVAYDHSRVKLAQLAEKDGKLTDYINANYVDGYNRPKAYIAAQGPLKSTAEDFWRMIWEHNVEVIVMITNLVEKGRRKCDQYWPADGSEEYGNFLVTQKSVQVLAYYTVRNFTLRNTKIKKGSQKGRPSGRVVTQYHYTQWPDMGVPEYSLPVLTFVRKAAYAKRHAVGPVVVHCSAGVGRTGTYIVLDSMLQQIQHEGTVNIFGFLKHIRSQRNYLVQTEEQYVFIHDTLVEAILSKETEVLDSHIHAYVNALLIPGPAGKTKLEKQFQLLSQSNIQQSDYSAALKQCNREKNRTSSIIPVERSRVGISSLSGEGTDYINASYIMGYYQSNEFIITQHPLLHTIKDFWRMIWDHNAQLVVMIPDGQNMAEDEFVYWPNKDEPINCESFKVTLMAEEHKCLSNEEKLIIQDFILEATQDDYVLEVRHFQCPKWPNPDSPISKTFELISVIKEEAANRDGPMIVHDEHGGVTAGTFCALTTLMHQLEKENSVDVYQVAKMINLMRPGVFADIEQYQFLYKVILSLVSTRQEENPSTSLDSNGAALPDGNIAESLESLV
Procedure, shortened: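 Single-concentration screen: human recombinant PTPRZ1 (0.1 μM) incubated with test compound at 1.0 μM and p-NPP substrate. Phosphate release was detected with a phosphate sensor reagent by fluorescence (excitation 430 nm, emission 450 nm) and expressed as percent inhibition of phosphatase activity.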

[4] = In vivo permeability study, GC-MS detection in plasma and brain; details: mice, 1h post-gavage, 60 mg/kg
Procedure, shortened: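 Mice were dosed by oral gavage at 60 mg/kg and killed 1 h later; brain and plasma were collected. Brain (50–100 mg) was bead-homogenised in ethyl acetate, then the supernatant was dried and taken up in heptane. Plasma (100 μL) was precipitated with 3 volumes of cold methanol at -2 °C for 20 min, dried and reconstituted in heptane. Samples were analysed by GC-MS (EI 70 eV), quantifying the extracted ion at m/z 191.0137 (LOQ ~70 ng/mL).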

[5] = test system: TrkA (Tyr490); test: Western blot of TrkA phosphorylation in SH-SY5Y cells; format: cell-based, human; details: SH-SY5Y cells, 1.0, 5.0 and 10.0 μM, 20 minutes
Procedure, shortened: (§1)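 Human SH-SY5Y cells, grown in EMEM/F12 (1:1) with 10% FBS at 37 °C and 5% CO2, were switched to serum-free medium just before treatment. They were then exposed to test compound (1.0, 5.0, 10.0 μM) or DMSO vehicle for 20 min and lysed in Tris-HCl pH 7.5/Triton buffer with phosphatase and protease inhibitors. Lysate (20 μg protein) was run on SDS-PAGE and blotted to PVDF. Blots were probed for phospho-TrkA (Y490) or phospho-ALK (Y1278), reprobed for total TrkA or ALK, and detected by ECL. Densitometry data are mean ± S.E.M., analysed by one-way ANOVA with Tukey post-hoc.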

[6] = target: T1, PTP1B (Homo sapiens, UniProt P18031); test: In vitro dephosphorylation assay, phosphate sensor reagent, p-NPP substrate; format: biochemical; details: from IC50 values of Table 2
T1 sequence (P18031 1-435): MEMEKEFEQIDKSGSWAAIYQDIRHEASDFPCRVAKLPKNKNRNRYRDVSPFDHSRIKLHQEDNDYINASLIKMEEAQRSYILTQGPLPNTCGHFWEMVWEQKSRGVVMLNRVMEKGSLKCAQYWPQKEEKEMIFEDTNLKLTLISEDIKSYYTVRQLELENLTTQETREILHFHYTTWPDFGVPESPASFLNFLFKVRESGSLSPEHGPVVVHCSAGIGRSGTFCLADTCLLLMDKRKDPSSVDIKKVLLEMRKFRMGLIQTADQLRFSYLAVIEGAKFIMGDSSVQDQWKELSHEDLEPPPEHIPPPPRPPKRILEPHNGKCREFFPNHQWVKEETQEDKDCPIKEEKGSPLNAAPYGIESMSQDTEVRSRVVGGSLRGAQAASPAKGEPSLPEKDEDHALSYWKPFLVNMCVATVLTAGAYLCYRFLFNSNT
Procedure, shortened: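 Human recombinant PTPRZ1 and PTP1B, each at 0.1 μM, tested against test compound at 0.001–100 μM with p-NPP as substrate. Released inorganic phosphate was detected with a phosphate sensor reagent as a fluorescence increase (excitation 430 nm, emission 450 nm). IC50 values were calculated for each enzyme, and selectivity was judged by comparing the PTPRZ1 and PTP1B IC50s.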

[7] = test system: alcohol-induced reward; details: mice; cited from earlier work
[8] = test system: ALK (Tyr1278); test: Western blot of ALK phosphorylation in SH-SY5Y cells; format: cell-based, human; details: SH-SY5Y cells, 1.0, 5.0 and 10.0 μM, 20 minutes
Procedure, shortened: as §1

With `FC(F)(F)Sc1ccc(COc2ccc(SC(F)(F)F)cc2)cc1` [10a, (Trifluoromethyl)(4-((4-((trifluoromethyl)thio)benzyl)oxy)phenyl)sulfane] as the molecule, how does the “increase of Phospho-Tyr levels” value [1] read?
Its value is ≥ 10%.

What about the “effect on amphetamine-induced loss of PC12 cell viability” value [2] of the same molecule?
The value was “significantly prevented amphetamine-induced loss of PC12 cell viability”.

What about the inhibition at 1 µM [3] of the same molecule?
Its inhibition at 1 µM is ≥ 10%.

And the “ability to cross the BBB” value [4]?
The value was “can cross the BBB”.

And the “increase of tyrosine phosphorylation of TrkA” value [5]?
Its value is 2–3 fold.

What about the “selectivity PTPRZ1 versus PTP1B” value [6] of the same molecule?
Its value is “strongly and selectively inhibit PTPRZ1”.

And the “effect on alcohol-induced reward” value [7]?
The value was “completely blocked alcohol-induced reward in mice”.

For `FC(F)(F)Sc1ccc(CN(Cc2ccc(SC(F)(F)F)cc2)Cc2ccc(SC(F)(F)F)cc2)cc1` [compound 13, tris(4-((trifluoromethyl)thio)benzyl)amine], which “increase of Phospho-Tyr levels” value [1] is on record?
Its value is ≥ 10%.

Which “increase of Phospho-Tyr levels” value [1] does the source give for `FC(F)(F)Sc1ccc(NCc2ccccc2)cc1` [12d, N-benzyl-4-((trifluoromethyl)thio)aniline] here?
Its value is ≥ 10%.

And the inhibition at 1 µM [3]?
The inhibition at 1 µM was ≥ 10%.

For `O=C(Cc1ccc(S(=O)(=O)C(F)(F)F)cc1)Nc1ccc(S(=O)(=O)C(F)(F)F)cc1` [5b, N,2-bis(4-((trifluoromethyl)sulfonyl)phenyl)acetamide], which inhibition at 1 µM [3] is on record?
Its inhibition at 1 µM is ≥ 10%.

For `O=S(=O)(c1ccc(COc2ccc(S(=O)(=O)C(F)(F)F)cc2)cc1)C(F)(F)F` [compound 1, 1-((Trifluoromethyl)sulfonyl)-4-((4-((trifluoromethyl)sulfonyl)benzyl)oxy)benzene, reference compound], which “PTPRZ1 phosphatase activity inhibition” value [3] is on record?
Its value is “failed to inhibit PTPRZ1 phosphatase activity”.

For `FC(F)(F)Sc1ccc(CNCc2ccc(SC(F)(F)F)cc2)cc1` [12b, Bis(4-((trifluoromethyl)thio)benzyl)amine hydrochloride], which “effect on amphetamine-induced loss of PC12 cell viability” value [2] is on record?
The value was “the same trend was observed”.

And the inhibition at 1 µM [3]?
Its inhibition at 1 µM is ≥ 10%.

What about the “increase of tyrosine phosphorylation of TrkA” value [5] of the same molecule?
The value was 2–3 fold.

What about the “selectivity PTPRZ1 versus PTP1B” value [6] of the same molecule?
Its value is “strongly and selectively inhibit PTPRZ1”.

What about the “increase in phosphorylation of ALK 140 kDa isoform” value [8] of the same molecule?
Its value is 2 fold.

With `O=C(Cc1ccc(SC(F)(F)F)cc1)NCc1ccc(SC(F)(F)F)cc1` [4c, N-(4-((Trifluoromethyl)thio)benzyl)-2-(4-((trifluoromethyl)thio)phenyl)acetamide] as the molecule, how does the “selectivity PTPRZ1 versus PTP1B” value [6] read?
The value was “remarkable selectivity against PTP1B”.

From PMC5817915 (European journal of medicinal chemistry, 2017)
